21 molecules from ChEMBL document CHEMBL1157119, “1-(2-(2,2,2-trifluoroethoxy)ethyl-1H-pyrazolo[4,3-d]pyrimidines as potent phosphodiesterase 5 (PDE5) inhibitors” (Bioorg Med Chem Lett, 2010) can be followed below.

Calls of active or inactive are those of the source. The calls are words filed in the database; no cut-off is given here.

By IC50 is commonly meant the point on the concentration scale where inhibition reaches its midpoint. Broadly, the clearance is the volume of plasma or blood freed of the substance per unit of time. Low values mean a low capacity for elimination, high ones a high capacity for elimination. By half-life is commonly meant the time in which the quantity being followed falls by half. The term inhibition denotes the share of the control response that was lost under treatment. Higher therefore signals strong suppression.

In series [1] the target is cGMP-specific 3',5'-cyclic phosphodiesterase (Homo sapiens, UniProt O76074). Put plainly: Inhibition of PDE5.
The nature of series [2]: Selectivity ratio of IC50 for PDE11 to IC50 for PDE5. The essentials: (§1)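 The selectivity value is the IC50 at PDE11 or PDE6 divided by the IC50 at PDE5.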
Series [3] can be described thus: Selectivity ratio of IC50 for PDE6 to IC50 for PDE5. In a few lines: as §1
Series [4] is described as follows: Metabolic stability in human liver microsomes assessed as compound remaining after 30 mins. Format: ADME, Microsome. The conditions noted are these: read-out: Stability. Background: Liver microsomes are vesicles of endoplasmic reticulum, rich in cytochrome P450 enzymes.
Series [5] is filed under the species Rattus norvegicus. Put plainly: Antihypertensive activity in spontaneously hypertensive rat assessed as decrease of mean arterial blood pressure. Format: functional, Artery. The essentials: (§2)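 Spontaneously hypertensive rats were dosed orally, or IV in some cases, with compound levels and blood pressure monitored. The read-out was the decrease in mean arterial pressure (MAP), scored as + for a 10–15 mmHg drop and ++ for a drop of >15 mmHg. Oral dosing at 5 mg/kg was followed for up to 20 h post dose.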

A short description of series [6]: Clearance in Beagle dog at 0.2 mg/kg, iv. Format: ADME, organism-based, Canis lupus familiaris. Also noted: dose 0.2 mg/kg, route intravenous. To be noted: in vivo. In a few lines:
(§3)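 Beagle dogs of about 10 kg were dosed at 0.2–0.5 mpk. From the plasma profile, terminal half-life was reported in h, clearance in mL/min/kg and steady-state volume of distribution in L/kg.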

The subject of series [7] is Rattus norvegicus. Put plainly: Antihypertensive activity in spontaneously hypertensive rat assessed as decrease of mean arterial blood pressure at 1.5 mg/kg, iv after 6 hrs. Format: functional, Artery. In a few lines:
(§4)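 Spontaneously hypertensive rats received a single IV dose of 1.5 mg/kg. Mean arterial blood pressure was monitored after dosing, and the decrease in MAP was read at 2 h and 6 h post dose. Compound blood levels were also monitored, including the free fraction at 6 h.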

The subject of series [8] is Rattus norvegicus. Put plainly: Antihypertensive activity in spontaneously hypertensive rat assessed as decrease of mean arterial blood pressure at 5 mg/kg, po up to 20 hrs. Format: functional, organism-based. Also noted: dose 5 mg/kg. The conditions noted are these: Artery. In a few lines: as §2
For series [9], the system named is Rattus norvegicus. Put plainly: Antihypertensive activity in spontaneously hypertensive rat assessed as decrease of mean arterial blood pressure at 5 mg/kg, po. Format: functional, Artery. In a few lines: as §2
Series [10] has as its system Rattus norvegicus. Put plainly: Antihypertensive activity in spontaneously hypertensive rat assessed as decrease of mean arterial blood pressure at 1.5 mg/kg, iv after 2 hrs. The format is functional, Artery. In a few lines:
as §4

Series [11] in a line: Volume of distribution at steady state in Beagle dog at 0.2 mg/kg, iv. Format: ADME, organism-based, Canis lupus familiaris. The arrangement: dose 0.2 mg/kg, route intravenous. The conditions noted are these: in vivo, read-out: Vdss. The essentials:
as §3

Series [12] is described as follows: Half life in Beagle dog at 0.2 mg/kg, iv. The conditions noted are these: in vivo. Also noted: dose 0.2 mg/kg, route intravenous. The format is ADME, organism-based, Canis lupus familiaris. In a few lines: as §3
Series [13] is described as follows: Half life in human liver microsomes. Format: ADME, Microsome.
Series [14] in a line: Inhibition of PDE6.
For another series, the target named is hERG (KCNH2) (Homo sapiens, UniProt Q12809). Put plainly: Displacement of [3H]dofetilide from human ERG expressed in HEK293 cells at 10 uM. The format is cell-based. The conditions noted are these: HEK293 cells that express human ERG, probe [3H]dofetilide.
hERG (KCNH2), sequence (Q12809 whole entry): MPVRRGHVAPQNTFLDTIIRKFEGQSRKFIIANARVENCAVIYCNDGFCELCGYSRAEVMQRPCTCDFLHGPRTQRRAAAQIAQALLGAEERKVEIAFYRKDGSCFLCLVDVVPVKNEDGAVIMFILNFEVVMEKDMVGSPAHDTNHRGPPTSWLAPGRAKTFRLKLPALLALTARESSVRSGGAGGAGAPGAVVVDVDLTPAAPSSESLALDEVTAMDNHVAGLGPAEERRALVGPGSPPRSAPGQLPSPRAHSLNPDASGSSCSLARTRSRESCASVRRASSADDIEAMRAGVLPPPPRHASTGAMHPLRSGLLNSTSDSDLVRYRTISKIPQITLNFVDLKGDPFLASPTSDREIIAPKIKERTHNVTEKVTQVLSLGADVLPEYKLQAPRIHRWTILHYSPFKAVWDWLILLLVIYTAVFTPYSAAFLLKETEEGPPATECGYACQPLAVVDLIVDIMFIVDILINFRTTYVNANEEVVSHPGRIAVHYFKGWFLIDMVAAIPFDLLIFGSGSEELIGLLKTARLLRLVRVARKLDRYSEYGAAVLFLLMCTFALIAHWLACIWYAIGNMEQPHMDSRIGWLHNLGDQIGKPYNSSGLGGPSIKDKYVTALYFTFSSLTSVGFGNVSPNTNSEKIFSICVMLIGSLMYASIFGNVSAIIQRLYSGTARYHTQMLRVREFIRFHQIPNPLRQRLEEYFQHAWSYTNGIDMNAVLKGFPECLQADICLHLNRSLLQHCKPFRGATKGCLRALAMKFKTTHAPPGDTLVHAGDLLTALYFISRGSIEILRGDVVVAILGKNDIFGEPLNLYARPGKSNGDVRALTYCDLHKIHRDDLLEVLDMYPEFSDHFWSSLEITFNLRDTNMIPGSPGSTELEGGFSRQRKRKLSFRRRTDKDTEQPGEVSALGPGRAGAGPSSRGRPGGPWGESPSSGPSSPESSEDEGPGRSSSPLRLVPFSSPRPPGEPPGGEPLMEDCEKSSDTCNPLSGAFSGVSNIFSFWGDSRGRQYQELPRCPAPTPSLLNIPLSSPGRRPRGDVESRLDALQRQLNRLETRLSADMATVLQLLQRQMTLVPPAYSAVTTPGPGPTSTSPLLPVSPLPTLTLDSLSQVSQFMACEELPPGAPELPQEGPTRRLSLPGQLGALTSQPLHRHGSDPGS
Series [15] concerns the target Voltage-gated inwardly rectifying potassium channel KCNH2 (Homo sapiens, UniProt Q12809). Put plainly: Inhibition of human ERG expressed by patch clam electrophysiology assay.

Voltage-gated inwardly rectifying potassium channel KCNH2, sequence (Q12809 whole entry): as above

In series [1], `CCc1nn(CCOCC(F)(F)F)c2c(Nc3ccccn3)nc(N3CCNCC3)nc12` returned an IC50 of 0.65 nM. Besides, the Ratio IC50 amounted to 450 in series [2] and 150 in series [3]. Besides, the remaining at 0.5 h in [4] worked out at 91%.
In turn, `Cc1nn(CCOCC(F)(F)F)c2c(Nc3ccncn3)nc(N3CCCNCC3)nc12` yielded a half-inhibitory concentration (IC50) in series [1] of 9.79 nM. For the same molecule, the Ratio IC50 in series [2] was 204; in series [3] it was 35.
For `CCc1nn(CCOCC(F)(F)F)c2c(Nc3ccncn3)nc(N3CCCNCC3)nc12` the same measures were 3.15 nM, 635 and 69.
Regarding `CCc1nn(CCOCC(F)(F)F)c2c(Nc3ccncn3)nc(N3CCN[C@H](C)C3)nc12`, the Activity in the series filed under Rattus norvegicus [5] is listed as >15 mmHg; in the series with Rattus norvegicus [7] it was 23 mmHg; in the series on Rattus norvegicus [9], 27 mmHg; with Rattus norvegicus [10], 27 mmHg. Further, in series [6], the clearance came to 18.5 mL/min/kg. In addition, the outcome with Rattus norvegicus [8] was Active. Further, the Vd in [11] is 7.8 L/kg. Further, the figures for the half-life in series [12] and in series [13] were 5.1 h and 0.7 h, respectively. Besides, inhibition in [1] was half-maximal at 0.07 nM (IC50).
`CCc1nn(CCOCC(F)(F)F)c2c(Nc3cc(C)ccn3)nc(N3CCNCC3)nc12` returned an IC50 in series [1] of 3.28 nM. Further, the Ratio IC50 amounted to 170 in series [2] and 220 in [3]. Also, the remaining at 0.5 h in [4] amounted to 80%.
Take `CCCc1nn(C)c2c(=O)[nH]c(-c3cc(S(=O)(=O)N4CCN(C)CC4)ccc3OCC)nc12`: in series [14], the concentration for half-maximal inhibition (IC50) came to 30 nM.
`CCOCCn1nc(CC)c2nc(N3CCNCC3)nc(Nc3cccc(C)n3)c21` had an IC50 in series [14] of 946 nM.
Turning to `Cc1nn(CCOCC(F)(F)F)c2c(Nc3ccncn3)nc(N3CCN[C@@H](C)C3)nc12`, 0.94 nM corresponded to half-maximal inhibition in series [1] (IC50).
On to `CCc1nn(CCOCC(F)(F)F)c2c(Nc3ccncn3)nc(N(C)C3CCN(C)CC3)nc12`, for which, in [1], the IC50 is 0.35 nM. Besides, the results for the Ratio IC50 in series [2] and in series [3] were 5650 and 285, respectively. Further, the remaining at 0.5 h in series [4] came out at 31%.
As for `CCc1nn(CCOCC(F)(F)F)c2c(Nc3ccncn3)nc(N3CCCN(C)CC3)nc12`, half-maximal inhibition in series [1] (IC50) required 6.48 nM. Also, the Ratio IC50 is 287 in series [2] and 309 in series [3].
`CCc1nn(CCOCC(F)(F)F)c2c(Nc3cccc(C)n3)nc(N3CCNCC3)nc12` had an IC50 in series [1] of 1.01 nM.
Consider `CCc1nn(CCOCC(F)(F)F)c2c(Nc3ccncn3)nc(N3CCOCC3)nc12`, for which half-maximal inhibition in series [1] (IC50) was put at 3.92 nM. The figures for the Ratio IC50 in [2] and in series [3] were 5100 and 107, respectively.
The molecule `CCCOCCn1nc(CC)c2nc(N3CCNCC3)nc(Nc3ccccn3)c21` yielded an IC50 in series [1] of 0.3 nM.
Take `Cc1cccc(Nc2nc(N3CCNCC3)nc3c(C)nn(CCOCC(F)(F)F)c23)n1`: on hERG (KCNH2), 10 µM produced 40% inhibition. In addition, the results for the concentration for half-maximal inhibition (IC50) in series [15] and in series [1] were 560 nM and 0.78 nM, respectively.
Molecule `Cc1ccnc(Nc2nc(N3CCNCC3)nc3c(C)nn(CCOCC(F)(F)F)c23)c1` gave an IC50 in [1] of 1.84 nM. Moreover, the Ratio IC50 in series [2] was determined as 280; in series [3] it was 510. In series [4], the remaining at 0.5 h came to 75%.
For `CCc1nn(CCOCC(F)(F)F)c2c(Nc3ccncn3)nc(N3CCNCC3)nc12`, the Activity in the series listed under Rattus norvegicus [5] amounted to 10 mmHg. In addition, the IC50 in series [1] came to 0.15 nM.
Regarding `CCc1nn(CCOCC(F)(F)F)c2c(Nc3ccc(F)cc3)nc(N3CCNCC3)nc12`, in [1], half-maximal inhibition (IC50) was put at 0.09 nM.
As for `Cc1nn(CCOCC(F)(F)F)c2c(Nc3ccncn3)nc(N3CCN[C@H](C)C3)nc12`, the Activity in the series filed under Rattus norvegicus [5] is recorded as >15 mmHg. At 10 µM the inhibition on hERG (KCNH2) was 24.7%. Also, in [1], the IC50 worked out at 0.14 nM.
In [1], `CCc1nn(CCOCC(F)(F)F)c2c(Nc3ccncn3)nc(N3CCNC(=O)C3)nc12` showed an IC50 of 2.96 nM.
As to `CCc1nn(CCOCC(F)(F)F)c2c(Nc3ccncn3)nc(NCCN)nc12`, half-maximal inhibition in series [1] (IC50) was put at 9.52 nM. In addition, the Ratio IC50 in series [2] and in series [3] was > 210 throughout.
For the molecule `CCc1nn(CCOC(C)C)c2c(Nc3ccccn3)nc(N3CCNCC3)nc12`, the IC50 in [1] came to 0.86 nM. For the same molecule, the Ratio IC50 in [2] was 52; in [3], 50.
